For orientation: IC50 means the concentration at which inhibition is half-maximal. Usually GI50 stands for the concentration that inhibits growth by half.

The target of test [1] is Cyclin-dependent kinase 2/cyclin E1 (Homo sapiens, UniProt P24941). As to the kind of experiment: Inhibition of His-tagged CDK2/Cyclin-E1 (unknown origin) expressed in baculovirus infected Sf9 insect cells using histone H1 as substrate measured in presence of [gamma-33P]ATP. The format is cell-based.
For a further test, the system named is HT. Description: Antiproliferative activity against human HT cells measured after 72 hrs by calcein AM dye-based fluorescence assay. The format is functional. In outline:
(§1)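 Cells exposed in triplicate to six concentrations for 72 h; calcein AM added for 1 h, live-cell fluorescence read at 485/538 nm (ex/em). GI50 taken from dose-response curves.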

Test [2] can be described thus: Antiproliferative activity against human OCI-Ly2 cells measured after 72 hrs by calcein AM dye-based fluorescence assay. The format is functional. In a few lines:
as §1

Test [3] can be described thus: Antiproliferative activity against human Mino cells measured after 72 hrs by calcein AM dye-based fluorescence assay. The class given is functional. In outline:
as §1

The target of test [4] is Cyclin-dependent kinase 4/cyclin D1 (Homo sapiens, UniProt P11802). As to the kind of experiment: Inhibition of recombinant human N-terminal GST-fused CDK4 (S4 to E303 residues)/cyclin D1 (Q4 to I295 residues) expressed in baculovirus infected Sf9 insect cells using RPPTLSPIPHIPR as substrate measured in presence of [gamma-33P]ATP. In outline:
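CDK/cyclin complexes tested in triplicate at minimum; IC50 values reported from those replicate determinations.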

Another test deals with CDK9/cyclin T1 (Homo sapiens, UniProt P50750). Description: Inhibition of recombinant human N-terminal GST-His6-fused CDK9 (M1 to F372 residues)/N-terminal His6-tagged cyclin T1 (M1 to K726 residues) expressed in baculovirus infected Sf9 insect cells using (YSPTSPS)2KK as substrate measured in presence of [gamma-33P]ATP.
Sequence of CDK9/cyclin T1 (O60563 whole entry, the tested form may be a part): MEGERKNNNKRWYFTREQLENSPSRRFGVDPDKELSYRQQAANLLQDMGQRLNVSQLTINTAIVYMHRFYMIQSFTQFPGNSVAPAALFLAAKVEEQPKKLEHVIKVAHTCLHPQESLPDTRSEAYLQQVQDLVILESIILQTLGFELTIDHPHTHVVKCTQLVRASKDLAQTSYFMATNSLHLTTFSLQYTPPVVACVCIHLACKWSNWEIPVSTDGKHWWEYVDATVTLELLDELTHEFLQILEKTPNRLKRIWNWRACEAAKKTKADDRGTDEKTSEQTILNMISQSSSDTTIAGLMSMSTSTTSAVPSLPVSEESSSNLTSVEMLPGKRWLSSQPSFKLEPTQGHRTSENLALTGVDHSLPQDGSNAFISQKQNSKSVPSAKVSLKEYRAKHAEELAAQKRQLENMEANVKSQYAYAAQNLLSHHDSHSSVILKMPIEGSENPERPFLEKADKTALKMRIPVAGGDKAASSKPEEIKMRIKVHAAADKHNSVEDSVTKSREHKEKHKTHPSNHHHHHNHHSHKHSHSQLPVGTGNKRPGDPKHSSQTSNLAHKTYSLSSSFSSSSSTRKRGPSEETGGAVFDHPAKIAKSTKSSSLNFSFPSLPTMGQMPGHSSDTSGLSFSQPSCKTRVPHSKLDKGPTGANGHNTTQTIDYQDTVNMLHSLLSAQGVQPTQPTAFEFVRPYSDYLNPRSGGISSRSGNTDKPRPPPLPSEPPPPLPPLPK
Sequence of CDK9/cyclin T1 (P50750 whole entry, the tested form may be a part): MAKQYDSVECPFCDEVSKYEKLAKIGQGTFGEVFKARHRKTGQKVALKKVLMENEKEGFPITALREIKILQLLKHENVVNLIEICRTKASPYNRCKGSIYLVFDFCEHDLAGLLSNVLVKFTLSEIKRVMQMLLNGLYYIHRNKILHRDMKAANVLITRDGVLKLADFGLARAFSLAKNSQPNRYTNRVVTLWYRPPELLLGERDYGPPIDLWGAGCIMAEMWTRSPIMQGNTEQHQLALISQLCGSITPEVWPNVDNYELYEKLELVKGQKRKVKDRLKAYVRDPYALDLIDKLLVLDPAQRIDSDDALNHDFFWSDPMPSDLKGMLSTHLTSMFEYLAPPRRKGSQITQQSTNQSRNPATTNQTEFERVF

Sequence of Cyclin-dependent kinase 4/cyclin D1 (P11802 whole entry, the tested form may be a part): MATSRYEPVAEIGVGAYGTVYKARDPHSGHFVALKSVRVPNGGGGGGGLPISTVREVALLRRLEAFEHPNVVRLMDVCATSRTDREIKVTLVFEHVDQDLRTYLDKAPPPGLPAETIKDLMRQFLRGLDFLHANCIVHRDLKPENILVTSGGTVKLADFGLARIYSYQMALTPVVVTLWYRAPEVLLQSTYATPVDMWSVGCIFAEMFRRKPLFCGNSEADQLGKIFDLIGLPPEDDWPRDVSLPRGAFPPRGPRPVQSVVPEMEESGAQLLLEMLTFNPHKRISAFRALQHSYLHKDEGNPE
Sequence of Cyclin-dependent kinase 4/cyclin D1 (P24385 whole entry, further chain, the tested form may be a part): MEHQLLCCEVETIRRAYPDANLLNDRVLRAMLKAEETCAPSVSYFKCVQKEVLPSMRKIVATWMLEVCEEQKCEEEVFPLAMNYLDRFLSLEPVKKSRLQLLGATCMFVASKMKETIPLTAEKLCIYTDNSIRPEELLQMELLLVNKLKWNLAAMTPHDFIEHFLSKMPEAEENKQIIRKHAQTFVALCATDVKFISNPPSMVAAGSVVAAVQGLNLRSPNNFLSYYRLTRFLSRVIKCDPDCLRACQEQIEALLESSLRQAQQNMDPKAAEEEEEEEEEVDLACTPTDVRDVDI

On to `CC(C)c1n[nH]c2c(NCc3ccc(-c4ccccn4)cc3)nc(SCC(O)CO)nc12` (configuration not stated), for which the IC50 in test [1] worked out at 10 nM. Further, the GI50 in the test with HT is 21 nM; in test [2], 22 nM; in test [3] it was 10 nM.
In the case of `CC(C)c1n[nH]c2c(NCc3ccc(-c4ccccn4)cc3)nc(SC(CO)C(C)C)nc12` (configuration not stated), the IC50 in test [1] worked out at 77 nM. Also, the GI50 with HT was 980 nM; in test [2], 1000 nM; in test [3], 1310 nM.
As to `CC(C)c1n[nH]c2c(NCc3ccc(-c4ccccn4)cc3)nc(SC3CCCCC3O)nc12` (configuration not stated), in test [1], the IC50 was 134 nM. Also, the values for the GI50 (with HT; in test [2]; in test [3]) were 636 nM, 680 nM and 530 nM, respectively.
On to `CC(C)c1n[nH]c2c(NCc3ccc(-c4ccccn4)cc3)nc(SCCCN)nc12`, for which the IC50 in test [1] was 22 nM. The results for the GI50 (with HT; in test [2]; in test [3]) were 120 nM, 151 nM and 156 nM, respectively.
For `CSc1nc(NCc2ccc(-c3ccccn3)cc2)c2[nH]nc(C(C)C)c2n1`, the GI50 with HT was 783 nM; in test [2], 1210 nM; in test [3], 1050 nM.
Turning to `COCSc1nc(NCc2ccc(-c3ccccn3)cc2)c2[nH]nc(C(C)C)c2n1`, the IC50 in test [1] was determined as 59 nM. The values for the GI50 (with HT; in test [2]; in test [3]) were 340 nM, 285 nM and 243 nM, respectively.
Consider `CC(C)c1n[nH]c2c(NCc3ccc(-c4ccccn4)cc3)nc(SC3CCCCC3N)nc12` (configuration not stated), for which the IC50 in test [1] was found to be 52 nM. For the same compound, the GI50 was 139 nM in the test with HT, 136 nM in test [2] and 157 nM in test [3].
With `CC(C)c1n[nH]c2c(NCc3ccc(-c4ccccn4)cc3)nc(SCC3CNC(=O)O3)nc12` (configuration not stated), the IC50 in test [1] was 19 nM. Moreover, the values for the GI50 (in the test with HT; in test [2]; in test [3]) were 80 nM, 53 nM and 69 nM, respectively.
As to `CC(C)c1n[nH]c2c(NCc3ccc(-c4ccccn4)cc3)nc(SCCNC(=N)N)nc12`, the IC50 in test [1] came to 30 nM. The GI50 is 390 nM in the test on HT, 812 nM in test [2] and 390 nM in test [3].
Consider `CC[C@H](CO)Nc1nc(NCc2ccc(-c3ccccn3)cc2)c2ncn(C(C)C)c2n1`, for which the results for the GI50 (in the test with HT; in test [2]; in test [3]) were 263 nM, 307 nM and 202 nM, respectively. Besides, the IC50 was 26100 nM in test [4] and 272 nM on CDK9/cyclin T1.
For the compound `CC(O)CSc1nc(NCc2ccc(-c3ccccn3)cc2)c2[nH]nc(C(C)C)c2n1` (configuration not stated), the IC50 in test [1] is 12 nM. Further, the results for the GI50 (in the test with HT; in test [2]; in test [3]) were 62 nM, 152 nM and 81 nM, respectively.
The matching figures for `CC(C)c1n[nH]c2c(NCc3ccc(-c4ccccn4)cc3)nc(SCCC(N)=O)nc12`: 19 nM, 120 nM, 84 nM and 81 nM.
Regarding `C=CC(=O)N1CCC[C@@H](n2nc(-c3ccc(Oc4ccccc4)cc3)c3c(N)ncnc32)C1` [IBRUTINIB], the GI50 is 15900 nM in the test on HT, 18900 nM in test [2] and 10700 nM in test [3].
In the case of `CC(C)c1n[nH]c2c(NCc3ccc(-c4ccccn4)cc3)nc(SCC(C)(C)O)nc12`, the IC50 in test [1] came out at 30 nM. The GI50 was 507 nM in the test with HT, 610 nM in test [2] and 477 nM in test [3].
The matching figures for `CC(C)c1n[nH]c2c(NCc3ccc(-c4ccccn4)cc3)nc(SCCN(C)C)nc12`: 77 nM, 54 nM, 61 nM and 93 nM.
With `CCC(CO)Sc1nc(NCc2ccc(-c3ccccn3)cc2)c2[nH]nc(C(C)C)c2n1` (configuration not stated), the IC50 in test [1] came to 150 nM. The GI50 with HT was 255 nM; in test [2] it was 181 nM; in test [3] it was 119 nM.
Consider `CC(C)c1n[nH]c2c(NCc3ccc(-c4ccccn4)cc3)nc(SCC(O)CN3CCOCC3)nc12` (configuration not stated), for which the concentration for half-maximal inhibition (IC50) in test [1] amounted to 156 nM. Further, the GI50 is 200 nM in the test on HT, 200 nM in test [2] and 243 nM in test [3].
In the case of `CC(C)c1n[nH]c2c(NCc3ccc(-c4ccccn4)cc3)nc(SCC(O)CN3CCNCC3)nc12` (configuration not stated), the IC50 in test [1] is 171 nM. For the same compound, the GI50 in the test with HT is 332 nM; in test [2], 435 nM; in test [3], 767 nM.
`CC(C)c1n[nH]c2c(NCc3ccc(-c4ccccn4)cc3)nc(SCC(O)C(F)(F)F)nc12` (configuration not stated): the IC50 in test [1] was 132 nM. Moreover, the figures for the GI50 (in the test with HT; in test [2]; in test [3]) were 690 nM, 585 nM and 641 nM, respectively.
The matching figures for `CC(C)c1n[nH]c2c(NCc3ccc(-c4ccccn4)cc3)nc(SCC(N)=O)nc12`: 27 nM, 192 nM, 163 nM and 197 nM.
Turning to `CC(C)c1n[nH]c2c(NCc3ccc(-c4ccccn4)cc3)nc(SCC(O)CN)nc12` (racemic), in test [1], the IC50 was 31 nM. Besides, the GI50 in the test with HT was 55 nM; in test [2], 55 nM; in test [3], 64 nM.
Take `CC(=O)NCCSc1nc(NCc2ccc(-c3ccccn3)cc2)c2[nH]nc(C(C)C)c2n1`: in test [1], the IC50 came out at 41 nM. Also, the GI50 in the test on HT was 71 nM; in test [2], 54 nM; in test [3], 42 nM.
As for `CC(C)c1n[nH]c2c(NCc3ccc(-c4ccccn4)cc3)nc(SCC(C)(C)N)nc12`, the IC50 in test [1] was determined as 20 nM. The GI50 is 85 nM in the test with HT, 100 nM in test [2] and 64 nM in test [3].
On to `CC(C)c1n[nH]c2c(NCc3ccc(-c4ccccn4)cc3)nc(SCCn3ccnc3)nc12`, for which the IC50 in test [1] was 32 nM. Also, the GI50 is 155 nM with HT, 145 nM in test [2] and 135 nM in test [3].
Turning to `CC(C)c1n[nH]c2c(NCc3ccc(-c4ccccn4)cc3)nc(SCCCO)nc12`, in test [1], the IC50 worked out at 21 nM. The GI50 with HT was 109 nM; in test [2], 102 nM; in test [3] it was 89 nM.
With `CC(C)c1n[nH]c2c(NCc3ccc(-c4ccccn4)cc3)nc(S)nc12`, in test [1], the IC50 came out at 558 nM. The GI50 with HT is 2760 nM; in test [2] it was 3240 nM; in test [3] it was 2180 nM.
`CC(C)c1n[nH]c2c(NCc3ccc(-c4ccccn4)cc3)nc(SCCO)nc12`: in test [1], the IC50 is 3 nM. For the same compound, the results for the GI50 (in the test on HT; in test [2]; in test [3]) were 48 nM, 50 nM and 40 nM, respectively.
As for `CCC(O)CSc1nc(NCc2ccc(-c3ccccn3)cc2)c2[nH]nc(C(C)C)c2n1` (configuration not stated), the IC50 in test [1] was 39 nM. In addition, the GI50 with HT was 273 nM; in test [2], 280 nM; in test [3], 427 nM.
The matching figures for `CC(C)c1n[nH]c2c(NCc3ccc(-c4ccccn4)cc3)nc(SC3CCCC3O)nc12` (configuration not stated): 52 nM, 567 nM, 373 nM and 450 nM.
`CSCCSc1nc(NCc2ccc(-c3ccccn3)cc2)c2[nH]nc(C(C)C)c2n1`: the IC50 in test [1] is 138 nM. The GI50 in the test with HT was 975 nM; in test [2], 668 nM; in test [3], 773 nM.
Turning to `CC(C)c1n[nH]c2c(NCc3ccc(-c4ccccn4)cc3)nc(SC[C@H](O)CN)nc12`, the IC50 in test [1] came out at 11 nM. The GI50 with HT was 63 nM; in test [2], 99 nM; in test [3] it was 51 nM.
As to `CC(C)c1n[nH]c2c(NCc3ccc(-c4ccccn4)cc3)nc(SC(C)C(C)O)nc12` (configuration not stated), the IC50 in test [1] is 3 nM. Further, the GI50 in the test with HT is 190 nM; in test [2] it was 141 nM; in test [3], 160 nM.
As to `CNCCSc1nc(NCc2ccc(-c3ccccn3)cc2)c2[nH]nc(C(C)C)c2n1`, the IC50 in test [1] stood at 13 nM. Besides, the GI50 is 56 nM in the test with HT, 92 nM in test [2] and 40 nM in test [3].
The matching figures for `CC(C)c1n[nH]c2c(NCc3ccc(-c4ccccn4)cc3)nc(SCC(N)CN)nc12` (configuration not stated): 12 nM, 480 nM, 780 nM and 770 nM.
Consider `C=CCSc1nc(NCc2ccc(-c3ccccn3)cc2)c2[nH]nc(C(C)C)c2n1`, for which, in test [1], the IC50 turned out to be 100 nM. In addition, the GI50 in the test with HT is 1000 nM; in test [2] it was 858 nM; in test [3], 923 nM.
The matching figures for `CC(C)c1n[nH]c2c(NCc3ccc(-c4ccccn4)cc3)nc(SCCNC(N)=O)nc12`: 18 nM, 240 nM, 198 nM and 136 nM.
The matching figures for `CC(C)c1n[nH]c2c(NCc3ccc(-c4ccccn4)cc3)nc(SCCCN(C)C)nc12`: 99 nM, 105 nM, 109 nM and 76 nM.

These data come from ChEMBL document CHEMBL4385606, “3,5,7-Substituted Pyrazolo[4,3- d]pyrimidine Inhibitors of Cyclin-Dependent Kinases and Their Evaluation in Lymphoma Models” (J Med Chem, 2019).
